Values belong to the molecule of their own block, whether it stands above or below them.
Biological target: T1, Interleukin-5 (Mus musculus) (UniProt P04401)
T1 sequence (whole entry): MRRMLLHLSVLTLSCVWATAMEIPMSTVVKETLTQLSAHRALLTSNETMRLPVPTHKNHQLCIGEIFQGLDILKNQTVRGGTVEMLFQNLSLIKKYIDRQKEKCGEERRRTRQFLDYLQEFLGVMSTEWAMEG
Experiment: Inhibition interleukin-5 in mouse Y16 cells at 30 uM after 48 hrs by WST-1 assay
Assay type: cell-based
How it was run: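 IL-5-dependent pro-B Y16 cells stimulated with 3 U/mL mIL-5 and incubated 48 h with or without sample; cell metabolism read by WST-1 as proliferation index.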

Structure (SMILES): O=c1c(CCC(O)c2ccc(Cl)cc2)coc2cccc(OCC3CCCCC3)c12 (centres undefined)
inhibition: 94%

Structure (SMILES): O=c1c(CCC(O)c2ccccc2)coc2cccc(OCC3CCCCC3)c12 (centres undefined)
inhibition: 94%

Structure (SMILES): COc1ccc(C(=O)CCC2COc3cccc(OCC4CCCCC4)c3C2=O)cc1 (centres undefined)
inhibition: 34%

Structure (SMILES): O=C(CCc1coc2cccc(OCC3CCCCC3)c2c1=O)c1ccc2ccccc2c1
inhibition: 10%

Structure (SMILES): O=c1c(CCC(O)c2ccc(O)cc2)coc2cccc(OCC3CCCCC3)c12 (centres undefined)
inhibition: 94%

Structure (SMILES): O=c1c(CCC(O)c2ccc(F)cc2)coc2cccc(OCC3CCCCC3)c12 (centres undefined)
inhibition: 94%

Structure (SMILES): COc1ccc(C(O)CCc2coc3cccc(OCC4CCCCC4)c3c2=O)cc1 (centres undefined)
inhibition: 94%

Structure (SMILES): N#Cc1ccc(C(O)CCc2coc3cccc(OCC4CCCCC4)c3c2=O)cc1 (centres undefined)
inhibition: 94%

Structure (SMILES): O=c1c(CCC(O)c2ccc(C(F)(F)F)cc2)coc2cccc(OCC3CCCCC3)c12 (centres undefined)
inhibition: 55%

Structure (SMILES): O=C(CCc1coc2cccc(OCC3CCCCC3)c2c1=O)c1ccc(Cl)c(Cl)c1
inhibition: 68%

Structure (SMILES): O=c1c(CCC(O)c2ccc3ccccc3c2)coc2cccc(OCC3CCCCC3)c12 (centres undefined)
inhibition: 86%

Structure (SMILES): O=C(CCC1COc2cccc(OCC3CCCCC3)c2C1=O)c1ccc(Cl)c(Cl)c1 (centres undefined)
inhibition: 40%

Structure (SMILES): O=c1c(CCC(O)c2ccc(Cl)c(Cl)c2)coc2cccc(OCC3CCCCC3)c12 (centres undefined)
inhibition: 94%

Structure (SMILES): Cc1ccc(C(O)CCc2coc3cccc(OCC4CCCCC4)c3c2=O)cc1 (centres undefined)
inhibition: 13.5%

Next, values leading:

inhibition: 70%
Structure (SMILES): Cc1ccc(C(=O)CCc2coc3cccc(OCC4CCCCC4)c3c2=O)cc1

inhibition: 93%
Structure (SMILES): N#Cc1ccc(C(=O)CCc2coc3cccc(OCC4CCCCC4)c3c2=O)cc1

inhibition: 94%
Structure (SMILES): O=C(CCc1coc2cccc(OCC3CCCCC3)c2c1=O)c1ccc(Cl)cc1

inhibition: 5.3%
Structure (SMILES): O=C(CCc1coc2cccc(OCC3CCCCC3)c2c1=O)c1ccc(C(F)(F)F)cc1

inhibition: 93%
Structure (SMILES): O=C(CCc1coc2cccc(OCC3CCCCC3)c2c1=O)c1ccc(F)cc1

inhibition: 6.7%
Structure (SMILES): CC(C)(C)c1ccc(C(=O)CCc2coc3cccc(OCC4CCCCC4)c3c2=O)cc1

inhibition: 80%
Structure (SMILES): O=C(CCc1coc2cccc(OCC3CCCCC3)c2c1=O)c1ccc(O)cc1

inhibition: 91%
Structure (SMILES): COc1ccc(C(=O)CCc2coc3cccc(OCC4CCCCC4)c3c2=O)cc1

inhibition: 12.3%
Structure (SMILES): O=C(CCc1coc2cccc(OCC3CCCCC3)c2c1=O)c1ccccc1

inhibition: 6.6%
Structure (SMILES): CC(C)(C)c1ccc(C(O)CCc2coc3cccc(OCC4CCCCC4)c3c2=O)cc1 (centres undefined)
